Data as given in ChEMBL document CHEMBL1153602, “Photochemical electrocyclisation of 3-vinylindoles to pyrido[2,3-a]-, pyrido[4,3-a]- and thieno[2,3-a]-carbazoles: design, synthesis, DNA binding and antitumor cell cytotoxicity” (2009).
Calls of active or inactive are those of the source. The rule behind the calls is not given here.

Experiments:
[1] = system: Calf thymus DNA; experiment: Binding affinity to calf thymus DNA assessed as change in melting temperature at a compound to DNA molar ratio of 0.25 by UV-vis spectroscopy; assay type: nucleic-acid assay; conditions: Bos taurus
Procedure, shortened: (§1)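 UV absorbance of DNA at 260 nm recorded every minute from 20 to 100 °C, ramping 1 °C/min in a thermostated quartz cell. Tm is taken as the midpoint of the hyperchromic transition. ΔTm = Tm(DNA+drug) − Tm(DNA alone). Calf-thymus DNA or poly(dAdT)2 was used at DNA/drug ratios from 0.1 to 1.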

[2] = system: Nucleic Acid; experiment: Binding affinity to poly(dA).poly(dT) duplex DNA assessed as change in thermal melting temperature at compound to DNA ratio of 0.25 by UV-vis spectroscopy; assay type: nucleic-acid assay
[3] = system: Calf thymus DNA; experiment: Binding affinity to calf thymus DNA assessed as change in melting temperature at a compound to DNA molar ratio of 0.1 by UV-vis spectroscopy; assay type: nucleic-acid assay; conditions: Bos taurus; procedure, shortened: as §1
[4] = system: HT-29; experiment: Cell cycle arrest in human HT-29 cells assessed as accumulation at G2/M phase after 24 hrs using PI staining by flow cytometry; assay type: functional, cell-based
Procedure, shortened: (§2)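 HT-29 cells, 3×10^5 per sample in exponential growth, were exposed to graded drug concentrations for 24 h. Cells were then trypsinised, fixed in 70% ethanol and stained 30 min in the dark with propidium iodide (50 µg/ml) plus RNase (100 µg/ml). DNA content was measured by flow cytometry, quantifying cell-cycle phases and the sub-G1 fraction.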

[5] = system: Calf thymus DNA; experiment: Binding affinity to calf thymus DNA assessed as change in melting temperature at a compound to DNA molar ratio of 1 by UV-vis spectroscopy; assay type: nucleic-acid assay; conditions: Bos taurus; procedure, shortened: as §1
[6] = system: Calf thymus DNA; experiment: Binding affinity to calf thymus DNA assessed as positive dichroic signal at phosphate/drug ratio by circular dichroism spectra; assay type: nucleic-acid assay; conditions: Bos taurus
Procedure, shortened: (§3)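 Circular dichroism of drug at […] in 1 ml of 1 mM sodium cacodylate, pH 7.0, with or without CT-DNA at 10–200 µM. Phosphate/compound ratio ran from 0.4 to 8. The induced CD signal in the ligand absorption region was recorded.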

[7] = system: Nucleic Acid; experiment: Binding affinity to poly(dA).poly(dT) duplex DNA assessed as change in thermal melting temperature at compound to DNA ratio of 0.5 by UV-vis spectroscopy; assay type: nucleic-acid assay
[8] = system: Calf thymus DNA; experiment: Binding affinity to calf thymus DNA assessed as quenching constant by fluorescence spectroscopy; assay type: nucleic-acid assay; conditions: Bos taurus
Procedure, shortened: (§4)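 Drug at a fixed 20 µM in 1 ml BPE buffer in a 10 mm quartz cuvette, titrated with CT-DNA at 10–200 µM base pairs. Excitation was set at each compound's own wavelength (276–319 nm). Constants came from Stern–Volmer plots of F0/F against CT-DNA concentration, with the slope taken as Ksv.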

[9] = system: HT-29; experiment: Growth inhibition of human HT-29 cells by MTS assay; assay type: functional
Procedure, shortened: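 HT-29 cells, 3×10^3 per well, were seeded 24 h before treatment with compound at 1 nM–100 µM, run as 3 series of duplicate or triplicate points. After 72 h at 37 °C, MTS tetrazolium was added for 2 h and absorbance read at 492 nm. GC50 is the concentration halving cell number versus untreated control wells.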

[10] = system: Nucleic Acid; experiment: Binding affinity to pBS 117bp DNA by DnaseI footprinting assay; assay type: nucleic-acid assay
Procedure, shortened: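 Ligand and fragment were pre-incubated 15 min at 37 °C, then digested with DNase I at 0.001 unit/ml in 20 mM NaCl, 2 mM MgCl2, 2 mM MnCl2, pH 7.3. Products were resolved on a denaturing 8% polyacrylamide/8 M urea gel, with a G-track marker.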

[11] = system: Nucleic Acid; experiment: Binding affinity to poly(dA).poly(dT) duplex DNA assessed as change in thermal melting temperature at compound to DNA ratio of 0.1 by UV-vis spectroscopy; assay type: nucleic-acid assay
[12] = system: Nucleic Acid; experiment: Binding affinity to poly(dA).poly(dT) duplex DNA assessed as change in thermal melting temperature at compound to DNA ratio of 1 by UV-vis spectroscopy; assay type: nucleic-acid assay
[13] = system: Calf thymus DNA; experiment: Binding affinity to calf thymus DNA assessed as negative dichroic signal at phosphate/drug ratio by circular dichroism spectra; assay type: nucleic-acid assay; conditions: Bos taurus; procedure, shortened: as §3
[14] = system: Calf thymus DNA; experiment: Binding affinity to calf thymus DNA assessed as change in melting temperature at a compound to DNA molar ratio of 0.5 by UV-vis spectroscopy; assay type: nucleic-acid assay; conditions: Bos taurus; procedure, shortened: as §1
[15] = system: UO-31; experiment: Growth inhibition of human UO31 cells after 48 hrs by sulforhodamine B protein assay; assay type: functional; conditions: UO-31, 48 h
Procedure, shortened: (§5)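 NCI 60-cell-line screen. Dose–response used at least five concentrations in 10-fold dilutions with 48 h continuous drug exposure. Growth was estimated by sulforhodamine B protein staining. GI50 is the molar concentration giving 50% growth inhibition versus control.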

[16] = system: IGROV-1; experiment: Growth inhibition of human IGROV1 cells after 48 hrs by sulforhodamine B protein assay; assay type: functional; conditions: IGROV-1, 48 h; procedure, shortened: as §5
[17] = system: HT-29; experiment: Cell cycle arrest in human HT-29 cells assessed as reduction of cells in G1 phase after 24 hrs using PI staining by flow cytometry; assay type: functional, cell-based; procedure, shortened: as §2
[18] = system: CAKI-1; experiment: Growth inhibition of human Caki1 cells after 48 hrs by sulforhodamine B protein assay; assay type: functional; conditions: CAKI-1, 48 h; procedure, shortened: as §5
[19] = biological target: T1, DNA topoisomerase 1 (Homo sapiens) (UniProt P11387); experiment: Inhibition of human topoisomerase 1-mediated DNA relaxation assessed as lack of nicking form by agarose gel electrophoresis
T1 sequence (whole entry): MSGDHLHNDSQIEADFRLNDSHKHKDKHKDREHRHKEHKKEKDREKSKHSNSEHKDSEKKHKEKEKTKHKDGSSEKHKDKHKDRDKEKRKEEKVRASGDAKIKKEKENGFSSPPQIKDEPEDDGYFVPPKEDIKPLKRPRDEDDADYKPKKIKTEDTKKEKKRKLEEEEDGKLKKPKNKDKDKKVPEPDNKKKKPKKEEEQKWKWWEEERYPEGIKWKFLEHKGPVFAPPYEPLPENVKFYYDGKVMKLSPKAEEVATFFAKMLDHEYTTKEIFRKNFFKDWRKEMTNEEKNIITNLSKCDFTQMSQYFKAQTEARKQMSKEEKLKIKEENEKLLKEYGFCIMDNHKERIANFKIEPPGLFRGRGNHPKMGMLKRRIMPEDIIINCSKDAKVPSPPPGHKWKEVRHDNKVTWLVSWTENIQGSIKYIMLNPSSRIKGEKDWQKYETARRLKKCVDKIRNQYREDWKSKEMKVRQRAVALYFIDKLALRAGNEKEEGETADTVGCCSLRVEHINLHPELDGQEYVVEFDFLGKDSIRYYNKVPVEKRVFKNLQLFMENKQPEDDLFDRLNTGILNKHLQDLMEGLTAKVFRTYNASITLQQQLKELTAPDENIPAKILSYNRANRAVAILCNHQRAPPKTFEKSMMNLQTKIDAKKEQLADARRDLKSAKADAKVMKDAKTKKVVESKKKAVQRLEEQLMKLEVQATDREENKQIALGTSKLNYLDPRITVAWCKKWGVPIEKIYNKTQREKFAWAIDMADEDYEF
Procedure, shortened: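 Supercoiled pUC19 (130 ng) was pre-incubated with compound at graded concentrations, or 20 or 50 µM in the cleavage assay. Human topoisomerase I (4 units) was then added for 45 min at 37 °C in 50 mM Tris pH 7.8, 50 mM KCl, 10 mM MgCl2, 1 mM DTT, 1 mM EDTA, 1 mM ATP. Camptothecin (20 µM) served as control. Samples ran on 1% agarose for 2 h at 120 V in TBE, with ethidium bromide either post-stained (relaxation) or included in the gel (cleavage).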

[20] = system: HT-29; experiment: Cell cycle arrest in human HT-29 cells assessed as accumulation at S phase at 25 uM after 24 hrs using PI staining by flow cytometry; assay type: functional; procedure, shortened: as §2
[21] = system: HT-29; experiment: Growth inhibition of human HT-29 cells after 48 hrs by sulforhodamine B protein assay; assay type: functional; conditions: HT-29, 48 h; procedure, shortened: as §5
[22] = biological target: DNA topoisomerase 2-alpha (Homo sapiens) (UniProt P11388); experiment: Inhibition of human topoisomerase 2-mediated DNA relaxation assessed as double stranded break form by agarose gel electrophoresis
Chain of DNA topoisomerase 2-alpha (Homo sapiens) (P11388 whole entry): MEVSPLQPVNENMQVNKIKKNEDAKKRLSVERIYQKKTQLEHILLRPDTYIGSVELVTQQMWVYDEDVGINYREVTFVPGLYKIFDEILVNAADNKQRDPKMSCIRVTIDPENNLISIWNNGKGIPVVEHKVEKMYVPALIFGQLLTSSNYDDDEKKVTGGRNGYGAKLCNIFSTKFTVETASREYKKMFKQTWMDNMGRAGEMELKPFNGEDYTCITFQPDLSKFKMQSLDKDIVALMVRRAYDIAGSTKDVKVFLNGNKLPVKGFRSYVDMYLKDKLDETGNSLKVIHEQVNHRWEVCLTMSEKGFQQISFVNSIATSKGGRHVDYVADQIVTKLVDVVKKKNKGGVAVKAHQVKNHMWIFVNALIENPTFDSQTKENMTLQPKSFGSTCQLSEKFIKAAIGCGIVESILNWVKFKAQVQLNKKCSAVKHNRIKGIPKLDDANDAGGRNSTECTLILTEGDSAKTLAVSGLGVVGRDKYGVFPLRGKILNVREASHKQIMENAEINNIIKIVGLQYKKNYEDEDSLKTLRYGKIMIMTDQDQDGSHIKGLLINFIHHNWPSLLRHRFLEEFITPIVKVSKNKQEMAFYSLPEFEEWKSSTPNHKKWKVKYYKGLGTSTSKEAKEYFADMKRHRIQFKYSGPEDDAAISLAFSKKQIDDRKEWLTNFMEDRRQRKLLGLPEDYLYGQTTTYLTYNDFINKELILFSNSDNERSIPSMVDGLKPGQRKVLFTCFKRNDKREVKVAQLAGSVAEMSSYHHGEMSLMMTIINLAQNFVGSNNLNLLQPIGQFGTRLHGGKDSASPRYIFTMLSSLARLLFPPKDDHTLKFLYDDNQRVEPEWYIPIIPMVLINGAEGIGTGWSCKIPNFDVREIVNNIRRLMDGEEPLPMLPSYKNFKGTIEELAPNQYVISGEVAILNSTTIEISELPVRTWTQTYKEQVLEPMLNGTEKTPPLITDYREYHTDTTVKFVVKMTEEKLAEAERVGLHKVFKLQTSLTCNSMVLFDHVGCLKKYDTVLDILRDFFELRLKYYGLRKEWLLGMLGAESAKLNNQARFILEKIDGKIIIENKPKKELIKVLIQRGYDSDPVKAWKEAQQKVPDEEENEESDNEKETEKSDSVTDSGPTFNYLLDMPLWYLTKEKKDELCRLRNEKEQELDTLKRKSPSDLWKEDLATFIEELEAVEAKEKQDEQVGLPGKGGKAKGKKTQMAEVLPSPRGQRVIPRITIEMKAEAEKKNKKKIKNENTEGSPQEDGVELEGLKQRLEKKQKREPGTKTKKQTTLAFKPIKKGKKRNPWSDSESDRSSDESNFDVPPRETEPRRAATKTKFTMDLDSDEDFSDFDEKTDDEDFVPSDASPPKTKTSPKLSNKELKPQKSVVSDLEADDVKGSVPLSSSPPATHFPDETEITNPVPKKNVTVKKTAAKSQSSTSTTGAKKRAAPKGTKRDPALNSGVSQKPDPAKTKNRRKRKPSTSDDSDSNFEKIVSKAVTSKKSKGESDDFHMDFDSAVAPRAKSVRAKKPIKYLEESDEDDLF
Procedure, shortened: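 Supercoiled pUC19 (130 ng) with compound at 20 or 50 µM, or etoposide as control, was incubated with human topoisomerase II (4 units) for 45 min at 37 °C in cleavage buffer. The reaction was stopped with 0.25% SDS plus proteinase K for 30 min at 50 °C. DNA forms were separated on 1% agarose containing ethidium bromide in TBE.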

[23] = system: OVCAR-3; experiment: Growth inhibition of human OVCAR-3 cells after 48 hrs by sulforhodamine B protein assay; assay type: functional; conditions: OVCAR-3, 48 h; procedure, shortened: as §5
[24] = system: HT-29; experiment: Cell cycle arrest in human HT-29 cells assessed as accumulation at G2/M phase at 25 uM after 24 hrs using PI staining by flow cytometry; assay type: functional, cell-based; procedure, shortened: as §2
[25] = system: HT-29; experiment: Cell cycle arrest in human HT-29 cells at 25 uM after 24 hrs using PI staining by flow cytometry
[26] = system: Calf thymus DNA; experiment: Binding affinity to calf thymus DNA assessed as enhancement constant by fluorescence spectroscopy; assay type: nucleic-acid assay; conditions: Bos taurus; procedure, shortened: as §4
[27] = system: HT-29; experiment: Cell cycle arrest in human HT-29 cells assessed as accumulation at S phase at 10 uM after 24 hrs using PI staining by flow cytometry; assay type: functional; procedure, shortened: as §2
[28] = system: ACHN; experiment: Growth inhibition of human ACHN cells after 48 hrs by sulforhodamine B protein assay; assay type: functional; procedure, shortened: as §5
[29] = system: CCRF-CEM; experiment: Growth inhibition of human CCRF-CEM cells after 48 hrs by sulforhodamine B protein assay; assay type: functional; procedure, shortened: as §5
[30] = system: COLO 205; experiment: Growth inhibition of human COLO205 cells after 48 hrs by sulforhodamine B protein assay; assay type: functional; conditions: COLO 205, 48 h; procedure, shortened: as §5

SMILES | ΔTm [1] | ΔTm [2] | ΔTm [3] | Activity [4] | ΔTm [5] | ΔTm [7] | GI50 [9] | Activity [10] | ΔTm [11] | ΔTm [12] | ΔTm [14] | Activity [19] | Activity [22] | also measured
CN(C)CCCNC(=O)c1cc2c3cc(Cl)ccc3[nH]c2c2ccncc12 | 6.6 °C | 17.3 °C | 3.6 °C | Active | 13.9 °C | 22.7 °C | 2.2 µM | Active | 10.3 °C | 28.3 °C | 10.7 °C |  |  | Activity [6]: Active; KSV [8]: 9.95 ×10³ /M; Activity [13]: Active
CN(C)CCNC(=O)c1cc2c3ccccc3[nH]c2c2ncccc12 | 3 °C | 11.8 °C | 0 °C | Active | 7.3 °C | 14.5 °C | 11.5 µM | Active | 2.9 °C | 18.9 °C | 2.9 °C | Active | Active | GI50 ([15]; read-out: GI50): 2.13 µM; GI50 ([15]; read-out: pGI50 (converted)): 2.09 µM; GI50 ([16]; read-out: GI50): 1.14 µM; GI50 ([16]; read-out: pGI50 (converted)): 1.1 µM; Activity [17]: Active; GI50 ([18]; read-out: GI50): 0.515 µM; GI50 ([18]; read-out: pGI50 (converted)): 0.525 µM; Activity [20]: 32.6%; GI50 ([21]; read-out: GI50): 5.27 µM; GI50 ([21]; read-out: pGI50 (converted)): 5.25 µM; GI50 ([23]; read-out: GI50): 0.0254 µM; GI50 ([23]; read-out: pGI50 (converted)): 0.0251 µM
CN(C)CCCNC(=O)c1cc2c3cc(Cl)ccc3[nH]c2c2ncccc12 | 7.4 °C | 9.2 °C | 3 °C |  | 13.2 °C | 20.4 °C | 9.23 µM | Active | 6.1 °C | 27.8 °C | 8.8 °C | Active | Active | Activity [24]: Active; Activity [25]: Active; Activity [26]: 4.84 ×10³ /M; Activity [27]: 26.1%
CC[C@@]1(O)C(=O)OCc2c1cc1n(c2=O)Cc2cc3ccccc3nc2-1 |  |  |  |  |  |  |  |  |  |  |  | Active |  | 
CN(C)CCCNC(=O)c1cc2c3ccccc3[nH]c2c2ncccc12 | 4.4 °C | 8.9 °C | 0 °C | Active | 7.3 °C | 11.6 °C | 10.1 µM | Active | 2.9 °C | 17.5 °C | 4.4 °C | Active | Active | Activity [17]: Active; Activity [26]: 5.94 ×10² /M; Activity [20]: 31.7%; GI50 ([28]; read-out: GI50): 5.24 µM; GI50 ([28]; read-out: pGI50 (converted)): 5.25 µM; GI50 ([29]; read-out: GI50): 4.31 µM; GI50 ([29]; read-out: pGI50 (converted)): 4.27 µM; GI50 ([30]; read-out: GI50): 4.43 µM; GI50 ([30]; read-out: pGI50 (converted)): 4.47 µM; GI50 ([21]; read-out: GI50): 10.3 µM; GI50 ([21]; read-out: pGI50 (converted)): 1.02 µM
O=C(NCCCN1CCOCC1)c1cc2c3cccc(Cl)c3[nH]c2c2ncccc12 | 0.7 °C | 3.9 °C | 0 °C |  | 0.6 °C | 5.3 °C |  | inactive | 2.1 °C | 5.3 °C | 0.4 °C |  |  | 
COc1cc([C@@H]2c3cc4c(cc3[C@@H](O[C@@H]3O[C@@H]5CO[C@@H](C)O[C@H]5[C@H](O)[C@H]3O)[C@H]3COC(=O)[C@H]23)OCO4)cc(OC)c1O |  |  |  |  |  |  |  |  |  |  |  |  | Active | 
